# From ChEMBL document CHEMBL4354865 (J Med Chem, 2020)
# pIC50: −log10 of the molar value. Activity calls are given as the source filed them. The calls are words filed in the database; no cut-off is given here.
# Experiments:
# [1] = Inhibition of CYP450 in rat liver microsomes assessed as reduction in aminopyrine N-demethylase activity preincubated for 3 mins followed by NADPH addition and measured after 15 mins by iodometric titration method; assay type: ADME; details: rat, microsomes, 0.25 h
# Outline: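 CYP inhibition read by aminopyrine N-demethylase activity, with IC50 determined from concentration–response curves. Ketoconazole (CYP3A inhibitor) served as reference.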
# [2] = Drug metabolism in CD-1 mouse liver microsomes assessed as benzimidazole oxidation at 50 uM measured after 1 hr by LC-HRMS analysis; assay type: ADME, Microsome
# [3] = Drug metabolism in CD-1 mouse liver microsomes assessed as oxidative N-dealkylation at 50 uM measured after 1 hr by LC-HRMS analysis; assay type: ADME, Microsome
# [4] = Metabolic stability in CD-1 mouse liver microsomes assessed as parent compound remaining at 50 uM measured after 1 hr in presence of NADPH generating system by UV-LC/MS analysis; assay type: ADME, Microsome; details: read-out: Stability
# Outline: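 Mouse liver microsomes activated with NADPH. Residual parent compound was measured after 1 h incubation.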
# [5] = target: T1, Indoleamine 2,3-dioxygenase 1 (Homo sapiens, UniProt P14902); assay: Selectivity ratio of IC50 for IDO1 in IFNgamma-stimulated human DAN-G cells to IC50 for IDO1 in IFNgamma-stimulated human A375 cells
# Target sequence in this assay (P14902 whole entry, looked up): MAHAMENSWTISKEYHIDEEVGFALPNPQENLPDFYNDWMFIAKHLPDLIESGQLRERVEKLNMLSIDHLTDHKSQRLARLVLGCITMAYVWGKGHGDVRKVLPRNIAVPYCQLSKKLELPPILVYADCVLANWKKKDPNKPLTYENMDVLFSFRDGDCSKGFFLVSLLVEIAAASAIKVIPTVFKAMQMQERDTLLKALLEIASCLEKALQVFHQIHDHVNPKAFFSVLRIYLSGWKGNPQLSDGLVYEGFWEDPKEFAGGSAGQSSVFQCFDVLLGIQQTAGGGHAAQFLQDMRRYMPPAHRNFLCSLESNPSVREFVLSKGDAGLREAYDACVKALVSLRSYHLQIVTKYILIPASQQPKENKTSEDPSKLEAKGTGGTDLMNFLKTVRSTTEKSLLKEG
# [6] = target: T1, Indoleamine 2,3-dioxygenase 1; assay: Inhibition of IDO1 in IFNgamma-stimulated human DAN-G cells assessed as reduction in L-Kyn level measured after 48 hrs by HPLC analysis; assay type: cell-based
# Target sequence in this assay (P14902 whole entry): as the sequence (P14902 whole entry, looked up) above
# [7] = target: T1, Indoleamine 2,3-dioxygenase 1; assay: Inhibition of IDO1 in IFNgamma-stimulated human MCF7 cells assessed as reduction in L-Kyn level measured after 48 hrs by HPLC analysis; assay type: cell-based
# Target sequence in this assay (P14902 whole entry): as the sequence (P14902 whole entry, looked up) above
# [8] = target: Tryptophan 2,3-dioxygenase (Mus musculus, UniProt P48776); assay: Inhibition of mouse TDO transfected in P815 cells assessed as reduction in L-Kyn level measured after 16 hrs by HPLC analysis; assay type: cell-based
# Chain of Tryptophan 2,3-dioxygenase (P48776 whole entry): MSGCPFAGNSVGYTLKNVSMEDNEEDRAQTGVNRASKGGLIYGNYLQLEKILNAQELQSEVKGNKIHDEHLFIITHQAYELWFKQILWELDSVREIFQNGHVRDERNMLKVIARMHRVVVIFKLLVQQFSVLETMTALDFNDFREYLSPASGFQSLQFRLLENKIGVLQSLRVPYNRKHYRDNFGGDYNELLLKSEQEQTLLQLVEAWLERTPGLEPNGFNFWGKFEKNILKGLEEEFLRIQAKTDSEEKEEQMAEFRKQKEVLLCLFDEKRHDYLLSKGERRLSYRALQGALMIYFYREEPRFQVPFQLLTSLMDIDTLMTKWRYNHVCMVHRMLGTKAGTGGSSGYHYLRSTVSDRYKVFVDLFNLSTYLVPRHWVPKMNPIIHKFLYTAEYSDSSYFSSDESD
# Outline: (§1)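 P815 mastocytoma cells stably expressing mouse IDO1 (P1.IDO1) or TDO (P1.TDO) were treated with serial dilutions for 16 h. L-Kyn secreted into the culture supernatant was quantified by HPLC, and an IC50 was determined in each line.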
# [9] = target: Indoleamine 2,3-dioxygenase 1 (Mus musculus, UniProt P28776); assay: Inhibition of mouse IDO1 transfected in P815 cells assessed as reduction in L-Kyn level measured after 16 hrs by HPLC analysis; assay type: cell-based; outline: as §1
# Chain of Indoleamine 2,3-dioxygenase 1 (Mus musculus, UniProt P28776) (P28776 whole entry): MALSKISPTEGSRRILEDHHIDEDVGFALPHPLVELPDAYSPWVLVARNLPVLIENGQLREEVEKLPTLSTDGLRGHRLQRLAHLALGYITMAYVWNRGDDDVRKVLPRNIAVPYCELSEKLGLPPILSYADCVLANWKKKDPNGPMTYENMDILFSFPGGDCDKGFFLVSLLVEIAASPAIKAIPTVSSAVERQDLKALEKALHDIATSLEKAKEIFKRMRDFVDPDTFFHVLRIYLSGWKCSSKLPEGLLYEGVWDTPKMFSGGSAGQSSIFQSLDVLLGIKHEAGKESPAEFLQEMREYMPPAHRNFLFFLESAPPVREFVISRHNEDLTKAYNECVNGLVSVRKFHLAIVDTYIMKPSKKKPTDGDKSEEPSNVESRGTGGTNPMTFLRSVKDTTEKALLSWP
# [10] = target: T1, Indoleamine 2,3-dioxygenase 1; assay: Inhibition of IDO1 in IFNgamma-stimulated human A375 cells assessed as reduction in L-Kyn level measured after 48 hrs by HPLC analysis
# Target sequence in this assay (P14902 whole entry): as the sequence (P14902 whole entry, looked up) above
# [11] = Cytotoxicity against human A375 cells assessed as cell viability at 1 uM measured after 48 hrs by MTT assay relative to control; assay type: cell-based, A-375; details: read-out: Activity
# Outline: (§2)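 A375 cells, unstimulated or stimulated with recombinant human IFN-γ, were left untreated or treated with 1 µM compound for 48 h. L-Kyn was measured by HPLC and cell viability was assessed.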
# [12] = target: T1, Indoleamine 2,3-dioxygenase 1; assay: Inhibition of IDO1 in IFNgamma-stimulated human A375 cells assessed as reduction in L-Kyn level at 1 uM measured after 48 hrs by HPLC analysis relative to control; outline: as §2
# Target sequence in this assay (P14902 whole entry, looked up): as above
# Monocyte [13] = assay: Cytotoxicity against PDAC patient derived monocytes assessed as reduction in cell viability at 30 uM measured after 24 hrs by Annexin-V APC/7-AAD staining based flow cytometric analysis; details: human
# Outline: (§3)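 Monocytes from healthy donors (n=3) and from PDAC patients (n=3) were treated for 24 h, with DMSO as control. Viability was normalized to untreated cells. Healthy-donor cells received a range of concentrations; PDAC cells received 30 µM.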
# Monocyte [14] = assay: Cytotoxicity against human monocytes assessed as reduction in cell viability at 30 uM measured after 24 hrs by Annexin-V APC/7-AAD staining based flow cytometric analysis; outline: as §3
# [15] = target: T1, Indoleamine 2,3-dioxygenase 1; assay: Inhibition of IDO1 in PDAC patient derived suppressive monocytes co-cultured with human PBMC assessed as reduction in anti-CD3/anti-CD28-stimulated CD3+T cell proliferation at 30 uM preincubated for 4 days followed by co-culturing of monocytes and measured after 24 hrs by flow cytometric analysis
# Target sequence in this assay (P14902 whole entry, looked up): as above
# Monocyte [16] = assay: Effect on anti-CD3/anti-CD28-stimulated CD3+T cell proliferation in PDAC patient derived non-suppressive monocytes co-cultured with human PBMC at 30 uM preincubated for 4 days followed by co-culturing of monocytes and measured after 24 hrs by flow cytometric analysis; assay type: cell-based
# Outline: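 PDAC patient monocytes (suppressive or non-suppressive) were pre-treated with 30 µM compound or DMSO, then co-cultured for 4 days with Cell Trace-labelled activated CD3+ T cells. T-cell proliferation was read from proliferation peaks and normalized to activated T cells cultured without myeloid cells. Data are mean ± SEM; Mann-Whitney test.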
# [17] = Half life in BALB/c mouse at 10 mg/kg, iv by LC-MS analysis; assay type: ADME, organism-based; details: in vivo
# Outline: (§4)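 Mice received a single i.v. dose of 10 mg/kg. Serial blood samples were taken and PK parameters derived, including half-life, clearance, volume of distribution and Cmax.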
# [18] = Volume of distribution in BALB/c mouse at 10 mg/kg, iv by LC-MS analysis; assay type: ADME, organism-based; details: in vivo; outline: as §4
# [19] = Cmax in BALB/c mouse at 10 mg/kg, iv by LC-MS analysis; assay type: ADME, organism-based; design: dose 10 mg/kg, route intravenous; details: in vivo; outline: as §4
# Mus musculus [20] = species: Mus musculus; assay: Selectivity ratio of IC50 for inhibition of mouse TDO transfected in P815 cells to IC50 for inhibition of mouse IDO1 transfected in P815 cells; assay type: cell-based; outline: as §1
# Mus musculus [21] = assay: In vivo inhibition of IDO1 in BALB/c mouse assessed as reduction in L-kyn level at 10 mg/kg, iv measured up to 8 hrs by LC-HRMS analysis
# [22] = Metabolic stability in CD-1 mouse liver microsomes assessed as parent compound remaining at 50 uM measured after 1 hr in presence of NADPH by UV-LC/MS analysis
compound,measurement,setting,value
O=C(NCc1cccc(Cn2cnc3ccccc32)c1)c1cc2ccccc2[nH]1,inhibition (INH),[1],Not Active
same,Drug metabolism,[2],Metabolite_Detected
same,Drug metabolism,[3],Metabolite_Detected
same,"remaining at 1 h, 50 µM",[4],65%
same,Ratio IC50,[5],1.9
same,pIC50,[6],6.85
same,pIC50,[7],7.08
same,pIC50,[8],4.88
same,pIC50,[9],8.03
same,pIC50,[10],7.14
same,"viability at 48 h, 1 µM",[11],99%
same,inhibition,[12],94%
same,Activity,Monocyte [13],Non-Toxic
same,Activity,Monocyte [14],Non-Toxic
same,inhibition,[15],Active
same,Activity,Monocyte [16],Non-Toxic
same,t1/2,[17],39 min
same,Vd,[18],6.6 L/kg
same,Cmax,[19],2680 ng/mL
same,Ratio IC50,Mus musculus [20],> 1000
same,inhibition,Mus musculus [21],Active
same,"remaining at 1 h, 50 µM",[22],65%
